Measured values reported in ChEMBL document CHEMBL4725348, “Rational Design and Evaluation of 6-(Pyrimidin-2-ylamino)-3,4-dihydroquinoxalin-2(1H)-ones as Polypharmacological Inhibitors of BET and Kinases” (J Med Chem, 2020).
One block for each molecule: values may come before it.

Tests used:
[1] = target: T1, Cyclin-dependent kinase 9 (Homo sapiens, UniProt P50750); experiment: Inhibition of human CDK9 at 100 nM by mobility shift assay relative to control
Summary of the method: (§1)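 Recombinant CDK9 incubated with compound and CTD3 peptide substrate. Activity read by Caliper mobility-shift; Dinaciclib served as positive control. IC50 values are means of at least two independent experiments.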

[2] = target: T1, Cyclin-dependent kinase 9; experiment: Inhibition of human CDK9 at 1 uM by mobility shift assay relative to control; summary of the method: as §1
[3] = target: Cyclin-dependent kinase 6 (Homo sapiens) (UniProt Q00534); experiment: Inhibition of CDK6 (unknown origin) at 100 nM relative to control
Sequence of Cyclin-dependent kinase 6 (Homo sapiens) (Q00534 whole entry, canonical isoform): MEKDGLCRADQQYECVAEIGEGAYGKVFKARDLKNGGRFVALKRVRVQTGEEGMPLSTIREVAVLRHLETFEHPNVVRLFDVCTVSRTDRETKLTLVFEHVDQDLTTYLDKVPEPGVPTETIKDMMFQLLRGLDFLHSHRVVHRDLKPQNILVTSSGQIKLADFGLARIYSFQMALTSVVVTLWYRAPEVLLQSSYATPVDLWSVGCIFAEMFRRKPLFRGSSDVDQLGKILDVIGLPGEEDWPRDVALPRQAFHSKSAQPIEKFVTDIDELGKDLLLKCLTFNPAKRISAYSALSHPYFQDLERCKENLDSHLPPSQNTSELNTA

[4] = target: Phosphatidylinositol 4,5-bisphosphate 3-kinase catalytic subunit alpha isoform (Homo sapiens) (UniProt P42336); experiment: Inhibition PI3Kalpha (unknown origin) at 100 nM relative to control
Sequence of Phosphatidylinositol 4,5-bisphosphate 3-kinase catalytic subunit alpha isoform (Homo sapiens) (P42336 whole entry, canonical isoform): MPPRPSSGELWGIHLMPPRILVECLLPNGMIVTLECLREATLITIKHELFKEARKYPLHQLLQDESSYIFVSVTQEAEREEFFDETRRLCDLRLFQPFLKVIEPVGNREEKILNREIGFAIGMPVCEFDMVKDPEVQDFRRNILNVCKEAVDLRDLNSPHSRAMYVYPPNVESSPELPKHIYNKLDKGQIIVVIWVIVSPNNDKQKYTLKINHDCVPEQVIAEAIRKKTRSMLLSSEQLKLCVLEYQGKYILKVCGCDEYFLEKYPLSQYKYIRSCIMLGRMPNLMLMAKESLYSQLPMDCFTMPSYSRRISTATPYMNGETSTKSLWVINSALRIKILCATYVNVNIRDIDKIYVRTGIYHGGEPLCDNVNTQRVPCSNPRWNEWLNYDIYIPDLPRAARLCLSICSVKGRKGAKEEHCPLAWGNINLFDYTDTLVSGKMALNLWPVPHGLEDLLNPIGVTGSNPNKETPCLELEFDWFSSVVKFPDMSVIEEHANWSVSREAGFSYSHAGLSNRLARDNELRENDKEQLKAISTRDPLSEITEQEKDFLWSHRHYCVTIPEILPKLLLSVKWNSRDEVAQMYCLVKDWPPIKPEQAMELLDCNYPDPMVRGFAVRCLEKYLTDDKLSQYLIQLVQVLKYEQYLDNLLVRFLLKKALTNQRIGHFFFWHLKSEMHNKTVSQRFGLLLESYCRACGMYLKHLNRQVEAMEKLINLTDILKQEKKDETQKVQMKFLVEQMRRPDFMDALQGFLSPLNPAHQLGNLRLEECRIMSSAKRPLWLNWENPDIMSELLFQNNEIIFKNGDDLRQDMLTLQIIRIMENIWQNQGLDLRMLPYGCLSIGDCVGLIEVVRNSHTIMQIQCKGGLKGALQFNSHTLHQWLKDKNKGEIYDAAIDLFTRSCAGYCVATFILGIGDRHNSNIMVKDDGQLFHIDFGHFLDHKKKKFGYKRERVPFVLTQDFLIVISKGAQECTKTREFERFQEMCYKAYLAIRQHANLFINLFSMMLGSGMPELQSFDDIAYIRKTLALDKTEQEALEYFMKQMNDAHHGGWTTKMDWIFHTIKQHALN

[5] = target: Cyclin-dependent kinase 6 (Homo sapiens) (UniProt Q00534); experiment: Inhibition of CDK6 (unknown origin) at 1 uM relative to control
[6] = target: T2, Aurora kinase A (Homo sapiens) (UniProt O14965); experiment: Inhibition AuroraA (unknown origin) at 100 nM relative to control
T2 sequence (whole entry): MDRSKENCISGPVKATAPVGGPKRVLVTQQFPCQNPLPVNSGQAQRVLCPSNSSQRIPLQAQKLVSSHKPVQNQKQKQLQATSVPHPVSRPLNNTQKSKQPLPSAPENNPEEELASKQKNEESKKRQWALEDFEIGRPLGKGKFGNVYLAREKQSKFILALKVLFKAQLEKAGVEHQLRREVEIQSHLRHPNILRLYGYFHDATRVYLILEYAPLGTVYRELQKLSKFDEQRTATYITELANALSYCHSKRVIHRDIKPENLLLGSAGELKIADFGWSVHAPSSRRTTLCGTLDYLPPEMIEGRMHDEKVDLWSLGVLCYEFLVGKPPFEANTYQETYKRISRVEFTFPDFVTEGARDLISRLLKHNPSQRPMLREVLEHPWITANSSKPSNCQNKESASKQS

[7] = target: T3, Bromodomain-containing protein 4 (Homo sapiens, UniProt O60885); experiment: Inhibition of His6-tagged BRD4 bromodomain 1 (unknown origin) expressed in Escherichia coli Bl21(DE3) cells incubated for 4 hrs by FP assay
Summary of the method: (§2)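 Fluorescence polarization. Purified bromodomain (His6 tag removed with TEV, size-exclusion purified) equilibrated with fluorescent ligand. Compound or DMSO (2‰ final) then added and left 4 h at room temperature in the dark. Anisotropy read at ex 485/em 530 nm. IC50 values are means of at least two independent experiments; single-point inhibition tested at the listed concentration.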

[8] = target: Phosphatidylinositol 4,5-bisphosphate 3-kinase catalytic subunit alpha isoform (Homo sapiens) (UniProt P42336); experiment: Inhibition PI3Kalpha (unknown origin) at 1 uM relative to control
[9] = target: T3, Bromodomain-containing protein 4; experiment: Inhibition of His6-tagged BRD4 bromodomain 1 (unknown origin) expressed in Escherichia coli Bl21(DE3) cells at 1 uM incubated for 4 hrs by FP assay relative to control; summary of the method: as §2
[10] = target: T1, Cyclin-dependent kinase 9; experiment: Inhibition of human CDK9 by mobility shift assay relative to control; summary of the method: as §1
[11] = target: T2, Aurora kinase A (Homo sapiens); experiment: Inhibition AuroraA (unknown origin) at 1 uM relative to control
[12] = target: ALK tyrosine kinase receptor (Homo sapiens, UniProt Q9UM73); experiment: Inhibition of ALK (unknown origin)
Sequence of ALK tyrosine kinase receptor (Q9UM73 whole entry): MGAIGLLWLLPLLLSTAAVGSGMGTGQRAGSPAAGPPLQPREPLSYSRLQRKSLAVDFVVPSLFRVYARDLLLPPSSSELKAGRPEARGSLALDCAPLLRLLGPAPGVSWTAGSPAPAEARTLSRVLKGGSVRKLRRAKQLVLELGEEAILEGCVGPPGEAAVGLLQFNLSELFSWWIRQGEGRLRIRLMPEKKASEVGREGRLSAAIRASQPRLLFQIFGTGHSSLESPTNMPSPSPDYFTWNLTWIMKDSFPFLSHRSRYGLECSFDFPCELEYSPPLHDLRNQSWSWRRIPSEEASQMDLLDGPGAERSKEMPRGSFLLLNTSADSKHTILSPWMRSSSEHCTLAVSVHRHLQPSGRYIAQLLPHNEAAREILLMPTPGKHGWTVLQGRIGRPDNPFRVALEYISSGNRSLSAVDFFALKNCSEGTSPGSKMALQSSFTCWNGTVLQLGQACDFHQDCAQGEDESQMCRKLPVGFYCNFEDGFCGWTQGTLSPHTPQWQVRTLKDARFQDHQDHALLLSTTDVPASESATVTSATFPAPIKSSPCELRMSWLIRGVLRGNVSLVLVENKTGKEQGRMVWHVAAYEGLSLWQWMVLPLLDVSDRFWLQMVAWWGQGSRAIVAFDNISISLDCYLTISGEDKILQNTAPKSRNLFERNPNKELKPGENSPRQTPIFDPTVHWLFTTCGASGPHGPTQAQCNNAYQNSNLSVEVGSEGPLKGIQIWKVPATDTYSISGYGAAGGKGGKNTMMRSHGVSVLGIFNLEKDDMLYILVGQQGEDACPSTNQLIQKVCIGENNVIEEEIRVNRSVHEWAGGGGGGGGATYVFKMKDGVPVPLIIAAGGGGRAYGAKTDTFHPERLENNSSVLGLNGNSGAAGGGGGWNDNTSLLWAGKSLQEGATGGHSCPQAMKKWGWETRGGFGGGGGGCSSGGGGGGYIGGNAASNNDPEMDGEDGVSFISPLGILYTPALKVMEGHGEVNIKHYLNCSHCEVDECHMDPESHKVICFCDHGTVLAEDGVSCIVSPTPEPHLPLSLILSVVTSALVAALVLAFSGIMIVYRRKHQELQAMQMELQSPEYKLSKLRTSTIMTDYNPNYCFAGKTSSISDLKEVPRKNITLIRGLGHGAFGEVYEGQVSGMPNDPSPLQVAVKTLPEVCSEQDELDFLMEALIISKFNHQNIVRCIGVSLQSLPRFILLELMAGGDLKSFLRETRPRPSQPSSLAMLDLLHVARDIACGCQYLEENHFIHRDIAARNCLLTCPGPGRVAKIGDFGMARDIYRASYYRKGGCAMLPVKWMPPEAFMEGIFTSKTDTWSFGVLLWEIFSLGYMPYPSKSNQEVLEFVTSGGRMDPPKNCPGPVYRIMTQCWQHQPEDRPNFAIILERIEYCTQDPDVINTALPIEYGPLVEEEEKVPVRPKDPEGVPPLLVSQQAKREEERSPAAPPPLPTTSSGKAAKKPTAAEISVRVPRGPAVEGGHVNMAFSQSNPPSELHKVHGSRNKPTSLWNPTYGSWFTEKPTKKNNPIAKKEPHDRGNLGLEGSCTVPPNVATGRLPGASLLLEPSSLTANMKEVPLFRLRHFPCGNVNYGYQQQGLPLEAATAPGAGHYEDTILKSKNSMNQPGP

[13] = target: T3, Bromodomain-containing protein 4; experiment: Inhibition of His6-tagged BRD4 bromodomain 1 (unknown origin) expressed in Escherichia coli Bl21(DE3) cells at 10 uM incubated for 4 hrs by FP assay relative to control; summary of the method: as §2
[14] = target: T1, Cyclin-dependent kinase 9; experiment: Inhibition of CDK9 in human HCT-116 cells assessed as reduction in phosphorylation of AR protein expression at 50 to 500 nM after 24 hrs by Western blot analysis; type: cell-based; settings: dose nM 50-500, time 24.0 hrs
Summary of the method: (§3)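 HCT-116 cells plated 24 h, then treated 24 h at 0, 50, 100, 250 or 500 nM. Lysates immunoblotted for p-AR and p-RNA Pol II CTD with GAPDH as loading control; bands quantified and normalized.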

[15] = target: T1, Cyclin-dependent kinase 9; experiment: Inhibition of CDK9 in human HCT-116 cells assessed as reduction in phosphorylation of […] protein expression at 50 to 500 nM after 24 hrs by Western blot analysis; type: cell-based; settings: dose nM 50-500, time 24.0 hrs; summary of the method: as §3

T1 sequence (P50750 whole entry): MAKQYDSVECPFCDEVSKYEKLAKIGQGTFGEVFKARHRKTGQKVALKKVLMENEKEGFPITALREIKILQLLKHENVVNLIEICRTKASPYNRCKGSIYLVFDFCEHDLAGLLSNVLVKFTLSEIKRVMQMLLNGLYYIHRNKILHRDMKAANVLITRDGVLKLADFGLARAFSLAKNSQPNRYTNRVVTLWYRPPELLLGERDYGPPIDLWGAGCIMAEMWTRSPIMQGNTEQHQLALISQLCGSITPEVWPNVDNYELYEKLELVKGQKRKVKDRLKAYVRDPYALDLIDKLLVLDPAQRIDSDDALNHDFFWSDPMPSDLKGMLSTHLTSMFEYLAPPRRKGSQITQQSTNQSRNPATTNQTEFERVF

Structure (SMILES): CC(C)N1c2cc(Nc3nccc(-c4cccc(Nc5ccccc5)c4)n3)ccc2N(C)C(=O)[C@H]1C
- inhibition [1]: 8.8%
- inhibition [2]: 47.8%

Structure (SMILES): Cc1noc(C)c1-c1cccc(Nc2nccc(-c3ccccc3)n2)c1
- inhibition [9]: 2.2%

Structure (SMILES): Cc1cccc(-c2ccnc(Nc3ccc4c(c3)N(C(C)C)[C@H](C)C(=O)N4C)n2)c1
- IC50 [10]: 196 nM
- IC50 [7]: 760 nM

Structure (SMILES): CC(C)N1c2cc(Nc3nccc(-c4cccc5c4CCCN5)n3)ccc2N(C)C(=O)[C@H]1C
- IC50 [10]: 67 nM
- IC50 [7]: 27 nM

Structure (SMILES): CC(C)N1c2cc(Nc3nccc(-c4ccnc5ccccc45)n3)ccc2N(C)C(=O)[C@H]1C
- IC50 [10]: 19.8 nM
- IC50 [7]: 25.3 nM

Structure (SMILES): CCOc1cc(C2CCN(C)CC2)ccc1Nc1ncc2c(n1)N(Cc1cc(C)cs1)[C@H](CC)C(=O)N2C
- IC50 [12]: 17 nM

Structure (SMILES): CC(C)N1c2cc(Nc3nccc(-c4ccccc4N)n3)ccc2N(C)C(=O)[C@H]1C
- IC50 [10]: 39.2 nM
- IC50 [7]: 251 nM

Structure (SMILES): CC(C)N1c2cc(Nc3nccc(-c4cccc5nn(C)cc45)n3)ccc2N(C)C(=O)[C@H]1C
- IC50 [10]: 110 nM
- IC50 [7]: 168 nM

Structure (SMILES): CC(C)N1c2cc(Nc3nccc(-c4cccc5ncccc45)n3)ccc2N(C)C(=O)[C@H]1C
- IC50 [10]: 81.6 nM
- IC50 [7]: 15.2 nM

Structure (SMILES): Cc1cnc(Nc2ccc3c(c2)N(C(C)C)[C@H](C)C(=O)N3C)nc1-c1cncc2ccccc12
- IC50 [10]: 100 nM
- IC50 [7]: 19.1 nM

Structure (SMILES): Cc1ccc(N)cc1-c1ccnc(Nc2ccc3c(c2)N(C(C)C)[C@H](C)C(=O)N3C)n1
- IC50 [10]: 151 nM
- IC50 [7]: 236 nM

Structure (SMILES): Cc1noc(C)c1-c1cccc(Nc2nccc(-c3ccncc3)n2)c1
- inhibition [9]: 37.7%

Structure (SMILES): CC(C)N1c2cc(Nc3nccc(-c4ccc(N)cc4)n3)ccc2N(C)C(=O)[C@H]1C
- IC50 [10]: 48.9 nM
- IC50 [7]: 480 nM

Structure (SMILES): CC(C)N1c2cc(Nc3nccc(-c4cccc5[nH]ccc45)n3)ccc2N(C)C(=O)[C@H]1C
- IC50 [10]: 13.8 nM
- IC50 [7]: 288 nM

Structure (SMILES): COc1ccccc1-c1ccnc(Nc2ccc3c(c2)N(C(C)C)[C@H](C)C(=O)N3C)n1
- inhibition [3]: 2.3%
- inhibition [1]: 67.9%
- inhibition [4]: -2.1%
- inhibition [5]: 8.1%
- inhibition [2]: 104%
- inhibition [6]: 37.4%
- IC50 [7]: 477 nM
- inhibition [11]: 86.8%
- inhibition [8]: 0.1%

Structure (SMILES): COc1cccc(-c2ccnc(Nc3ccc4c(c3)N(C(C)C)[C@H](C)C(=O)N4C)n2)c1
- IC50 [10]: 126 nM
- IC50 [7]: 965 nM

Structure (SMILES): CCNc1cccc(-c2ccnc(Nc3ccc4c(c3)N(C(C)C)[C@H](C)C(=O)N4C)n2)c1
- IC50 [10]: 37.8 nM
- IC50 [7]: 319 nM

The remaining lines, values ahead:

- inhibition [3]: -0.8%
- inhibition [1]: 83.4%
- inhibition [4]: 0%
- inhibition [5]: 4.8%
- inhibition [2]: 102%
- inhibition [6]: 10.6%
- IC50 [7]: 193 nM
- inhibition [8]: 22.9%
Structure (SMILES): CC(C)N1c2cc(Nc3nccc(-c4ccccc4)n3)ccc2N(C)C(=O)[C@H]1C

- inhibition [1]: 7.6%
- inhibition [2]: 58.6%
- IC50 [7]: 329 nM
Structure (SMILES): CC(C)N1c2cc(Nc3nccc(-c4c[nH]c5ccccc45)n3)ccc2N(C)C(=O)[C@H]1C

- inhibition [1]: 1.5%
- inhibition [2]: 1%
- IC50 [7]: 271 nM
Structure (SMILES): Cc1ccccc1-c1ccnc(Nc2ccc3c(c2)N(C(C)C)[C@H](C)C(=O)N3C)n1

- IC50 [10]: 23 nM
- IC50 [7]: 58.1 nM
Structure (SMILES): CC(C)N1c2cc(Nc3ncc(Cl)c(-c4cncc5ccccc45)n3)ccc2N(C)C(=O)[C@H]1C

- inhibition [3]: -1.4%
- inhibition [1]: -3%
- inhibition [4]: -2.6%
- inhibition [5]: -0.1%
- inhibition [2]: 3.8%
- inhibition [6]: 1.1%
- IC50 [7]: 820 nM
- inhibition [11]: -0.8%
- inhibition [8]: 3%
Structure (SMILES): COc1ccccc1-c1cccc(Nc2ccc3c(c2)N(C(C)C)[C@H](C)C(=O)N3C)c1

- IC50 [10]: 46.9 nM
- IC50 [7]: 497 nM
Structure (SMILES): COc1cc(F)ccc1-c1ccnc(Nc2ccc3c(c2)N(C(C)C)[C@H](C)C(=O)N3C)n1

- IC50 [10]: 23.9 nM
- IC50 [7]: 81.3 nM
Structure (SMILES): CC(C)N1c2cc(Nc3ncc(F)c(-c4cncc5ccccc45)n3)ccc2N(C)C(=O)[C@H]1C

- inhibition [13]: 11%
- IC50 [10]: 122 nM
Structure (SMILES): CC(C)N1c2cc(Nc3nccc(-c4cccc(NC5CCCC5)c4)n3)ccc2N(C)C(=O)[C@H]1C

- IC50 [10]: 31.7 nM
- IC50 [7]: 535 nM
Structure (SMILES): COc1ccc(-c2ccnc(Nc3ccc4c(c3)N(C(C)C)[C@H](C)C(=O)N4C)n2)cc1

- inhibition [14]: Dose-dependent effect
- inhibition [15]: Dose-dependent effect
Structure (SMILES): COc1cc(F)ccc1-c1ncnc(Nc2cccc(C[S@](C)(=N)=O)c2)n1

- inhibition [13]: 13%
- IC50 [10]: 169 nM
Structure (SMILES): CC(C)N1c2cc(Nc3nccc(-c4cccc(NC5CCCCC5)c4)n3)ccc2N(C)C(=O)[C@H]1C

- IC50 [10]: 488 nM
- IC50 [7]: 5850 nM
Structure (SMILES): Cc1ccc(-c2ccnc(Nc3ccc4c(c3)N(C(C)C)[C@H](C)C(=O)N4C)n2)cc1

- inhibition [3]: 0.2%
- inhibition [1]: 94.5%
- inhibition [4]: 37.5%
- inhibition [5]: 7.7%
- inhibition [2]: 98%
- inhibition [6]: 4%
- IC50 [7]: 83 nM
- inhibition [11]: 43.7%
- inhibition [8]: 82.4%
Structure (SMILES): CC(C)N1c2cc(Nc3nccc(-c4ccncc4)n3)ccc2N(C)C(=O)[C@H]1C

- inhibition [3]: 2.7%
- inhibition [1]: 2.2%
- inhibition [4]: -4.1%
- inhibition [5]: 0.7%
- inhibition [2]: 0.7%
- inhibition [6]: -6.1%
- IC50 [7]: 77.3 nM
- inhibition [11]: 14.2%
- inhibition [8]: -1%
Structure (SMILES): CC(C)N1c2cc(Nc3cccc(-c4ccncc4)c3)ccc2N(C)C(=O)[C@H]1C

- inhibition [3]: 2.3%
- inhibition [1]: 2%
- inhibition [4]: -0.1%
- inhibition [5]: -3.3%
- inhibition [2]: -4.1%
- inhibition [6]: -3%
- IC50 [7]: 666 nM
- inhibition [11]: -1.8%
- inhibition [8]: 5.2%
Structure (SMILES): CC(C)N1c2cc(Nc3cccc(-c4cccc(C#N)c4)c3)ccc2N(C)C(=O)[C@H]1C

- IC50 [10]: 183 nM
- IC50 [7]: 115 nM
Structure (SMILES): Cc1c(N)cccc1-c1ccnc(Nc2ccc3c(c2)N(C(C)C)[C@H](C)C(=O)N3C)n1

- IC50 [10]: 22 nM
- IC50 [7]: 173 nM
Structure (SMILES): CNc1cccc(-c2ccnc(Nc3ccc4c(c3)N(C(C)C)[C@H](C)C(=O)N4C)n2)c1

- IC50 [10]: 79.8 nM
- IC50 [7]: 75.9 nM
Structure (SMILES): CC(C)N1c2cc(Nc3nccc(-c4cccc5cnccc45)n3)ccc2N(C)C(=O)[C@H]1C

- inhibition [3]: 1.8%
- inhibition [1]: -6.1%
- inhibition [4]: -4.8%
- inhibition [5]: 0.9%
- inhibition [2]: 1.3%
- inhibition [6]: -3.4%
- IC50 [7]: 357 nM
- inhibition [11]: -1.5%
- inhibition [8]: 6.1%
Structure (SMILES): CC(C)N1c2cc(Nc3cccc(-c4ccccc4)c3)ccc2N(C)C(=O)[C@H]1C

- IC50 [10]: 5.9 nM
- IC50 [7]: 120 nM
Structure (SMILES): CC(C)N1c2cc(Nc3nccc(-c4cccc(N)c4)n3)ccc2N(C)C(=O)[C@H]1C

- IC50 [10]: 578 nM
- IC50 [7]: 156 nM
Structure (SMILES): Cc1cc(F)ccc1-c1ccnc(Nc2ccc3c(c2)N(C(C)C)[C@H](C)C(=O)N3C)n1

- IC50 [10]: 50.9 nM
- IC50 [7]: 268 nM
Structure (SMILES): CC(C)Nc1cccc(-c2ccnc(Nc3ccc4c(c3)N(C(C)C)[C@H](C)C(=O)N4C)n2)c1

- inhibition [3]: -0.8%
- inhibition [1]: 25.2%
- inhibition [4]: 14.1%
- inhibition [5]: 2.8%
- inhibition [2]: 71.8%
- inhibition [6]: 8.7%
- IC50 [7]: 161 nM
- inhibition [11]: 54.4%
- inhibition [8]: 63.1%
Structure (SMILES): CC(C)N1c2cc(Nc3nccc(-c4cccc(C#N)c4)n3)ccc2N(C)C(=O)[C@H]1C
